Compound activity (PubChem)
M5 antag: antagonists of human muscarinic M5 receptor (CHRM5) | P08912 | CHO-hM5 cells, Fluo-8 calcium fluorescence, ACh EC80 | inhibition, % at 3 µM | 0.59% of 360,000 active;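 active means inhibition above a per-plate cutoff, the mean of that plate's test compounds plus 3 SD, cut at about 27% in these data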;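 further: 0% = acetylcholine EC80 with DMSO and 100% = DMSO without agonist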
CHRM4 agonist: CHRM4 agonism in calcium assay; P08173; CHO-K1 hM4/Gqi5, Fluo-8 calcium fluorescence; vehicle 0%, full acetylcholine response 100%; activation, % at 3 µM; 0.14% of 360,000 active;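 active means activation above the run mean over all test wells plus 3 SD, cut at about 32% in these data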;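 further: peak over basal fluorescence ratio per well then scaled between controls; 0% = DMSO wells and 100% = acetylcholine at EC100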
Target sequence (P08173 whole entry, looked up): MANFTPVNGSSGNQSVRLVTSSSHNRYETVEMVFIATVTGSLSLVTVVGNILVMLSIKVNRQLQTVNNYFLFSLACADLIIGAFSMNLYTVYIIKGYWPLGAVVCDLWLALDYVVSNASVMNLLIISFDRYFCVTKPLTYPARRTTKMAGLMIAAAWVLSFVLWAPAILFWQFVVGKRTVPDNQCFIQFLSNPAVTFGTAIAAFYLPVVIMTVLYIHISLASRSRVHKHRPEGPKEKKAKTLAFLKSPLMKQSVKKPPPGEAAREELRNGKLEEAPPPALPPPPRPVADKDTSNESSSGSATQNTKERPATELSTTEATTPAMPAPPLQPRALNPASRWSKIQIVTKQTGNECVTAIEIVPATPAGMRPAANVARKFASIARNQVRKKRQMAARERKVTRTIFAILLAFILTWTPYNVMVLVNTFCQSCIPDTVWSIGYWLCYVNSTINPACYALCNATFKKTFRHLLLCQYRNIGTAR
M5 ag: agonists of human muscarinic M5 receptor (CHRM5); CHO-K1 hM5 cells, Fluo-8 calcium fluorescence; 0% DMSO wells, 100% maximal acetylcholine response; activation, % at 3 µM; P08912; 0.19% of 360,000 active;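 active means activation above the run's mean over test compounds plus 3 SD, cut at about 23% in these data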;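 further: signal is peak over basal fluorescence ratio across the kinetic read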
CHRM4 PAM: potentiates acetylcholine response at human M4 receptor; AID 624126; CHO-K1 hM4/Gqi5, Fluo-8 calcium fluorescence, ACh EC20; 0% = ACh EC20, 100% = maximal ACh; activation, % at 3 µM; 0.4% of 360,000 active; P08173;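 active means activation above its plate's cutoff, the mean activation of sample wells plus 3 SD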
M5 PAM: CHRM5 positive allosteric modulation; activation, % at 3 µM; P08912; CHO-K1 hM5, Fluo-8 calcium, ACh EC20 PAM; 0% = ACh EC20, 100% = ACh EC100; 0.3% of 360,000 active;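 active means activation above the run cutoff, the mean activation of all test compounds plus 3 SD, cut at about 18% in these data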
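System: CHO-K1 cell line with stable human muscarinic M5 receptor expression | Also added: EC20 acetylcholine as agonist stimulus | Compound: One concentration, 3 µM final (nominal) | Timing: Fluo-8 loading 80 min at 37 °C plus 30 min room temperature | Measured by: Fluo-8 calcium dye fluorescence, kinetic read | Read-out basis: % activation, ACh-normalized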
M4 antag: CHRM4 antagonism in calcium assay | CHO-hM4 cells, ACh EC80, Fluo-8 calcium fluorescence | inhibition, % at 3 µM | 0.73% of 360,000 active | AID 624125;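 active means inhibition above its plate's cutoff, the mean inhibition of sample wells plus 3 SD, cut at about 27% in these data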;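 further: 0% = acetylcholine EC80 with DMSO and 100% = DMSO without agonist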
* = called active by the depositor. The list is not random: actives were taken first. Their share in the collection is about 1.9%.

SMILES | M5 antag | CHRM4 agonist | M5 ag | CHRM4 PAM | M5 PAM | M4 antag
CCOC(=O)CCc1nn(C)c(=O)c2ccccc12 | 67* | 3 | -3 | 8 | -14 | 0
CCc1nc2ccc(C(=O)N3CCN(C(=O)c4ccco4)CC3)cn2c1N(C)C(=O)COc1ccccc1 | -1 | 1 | 0 | 5 | 4 | -9
Cn1nc(C(C)(C)C)c([N+](=O)[O-])c1C(=O)NC(C)(C)C | 5 | 1 | 1 | 32* | 4 | 1
CCC(C)(C)n1nnnc1C(c1ccc(Cl)cc1)N1CCN(C)CC1 (stereo not given) | -13 | 1 | -5 | 20* | -2 | 1
O=C1C2C3c4ccccc4C(c4ccccc43)[C@@H]2C(=O)N1c1ccccn1 (stereo not given in full) | 4 | 1 | -3 | -6 | -1 | -3
O=C(C[n+]1cc(-c2ccccc2)n2c1CCCCC2)c1ccc(Cl)cc1 | -2 | 0 | -10 | 0 | 0 | -6
CC(C)c1ccc(CNc2ccc(N3CCOCC3)cc2)cc1 | -1 | 1 | -3 | -5 | 4 | 2
Cc1ccc2cc(NC(=O)c3ccc(C(C)(C)C)cc3)ccc2n1 | 27* | 21 | -3 | 11 | 0 | 20
O=C(NCc1ccccc1)C(c1cccc2ccccc12)n1c(=O)c(-c2ccccc2)nc2ccccc21 (stereo not given) | 1 | 6 | 4 | 4 | -5 | 2
CO/N=C/c1ccc(N2CCN(C(=O)c3cccc(C(F)(F)F)c3)CC2)c([N+](=O)[O-])c1 | 6 | 17 | 4 | 13 | -12 | 28*
CCOc1cc(/C=C/C(=O)c2ccc(OC)c(CN3CCOCC3)c2)cc(Br)c1O | 5 | 33* | 10 | -14 | -6 | 0
CC(Sc1ccc(S(=O)(=O)N2CCOCC2)cc1[N+](=O)[O-])C(=O)O (stereo not given) | 1 | 2 | -3 | 23* | 7 | -12
Cc1cnc(C)c(Nc2nc(C(N)Cc3ccc(Cl)cc3)cs2)n1 (stereo not given) | 1 | 30 | 3 | 0 | 2 | 2
O=C(NC(=S)N1CCCCC1c1cccnc1)c1ccc(F)cc1 (stereo not given) | 2 | 2 | -2 | 1 | -4 | 8
O=C(c1ccc(S(=O)(=O)Nc2ccccc2)cc1)N1CCCC(C(F)(F)F)C1 (stereo not given) | 10 | 32 | 36* | -6 | -17 | -2
Cc1cc(C)cc(N(CCC#N)C(=O)CSC2=Nc3ccccc3C3CC=NN23)c1 (stereo not given) | -3 | 9 | 24* | -5 | 13 | 5
C[N+]1(CC(O)c2ccccc2)CCCCCC1 (stereo not given) | -2 | 1 | -22 | -7 | -5 | 12
Cc1cc(C)c(Nc2ncnc(N)n2)c(C)c1 | 5 | -2 | -3 | -74 | 4 | 100*
Cc1onc(-c2c(F)cccc2Cl)c1C(=O)Oc1ccccc1 | 3 | -2 | -6 | -10 | -13 | 4
c1ccc(OCc2noc(CN3CC[C@@H]4CCCC[C@H]4C3)n2)cc1 | 7 | 2 | 10 | 5 | 22* | 0
O=C(c1cc(COc2cccc3cccnc23)on1)N1CCC[C@H]1CO | 14 | 1 | 1 | -2 | -2 | 6
CNc1cc(C)nc(N2CCOCC2)n1 | 29* | 12 | -3 | -15 | -18 | 3
COc1cccc(OC)c1C(=O)Nc1cccc(S(=O)(=O)Nc2ccccc2Cl)c1 | 2 | 3 | 0 | 5 | 6 | -13
CC(=O)c1ccc(NC(=O)CSc2ccc(-c3sc(C)nc3C)nn2)cc1 | 32* | 24 | 3 | -8 | -17 | 3
Cc1cccc(CS(=O)(=O)c2ncc(Cl)c(C(=O)NCc3ccc4c(c3)OCO4)n2)c1 | 12 | 5 | -4 | -16 | 1 | 33*
SMILES | M5 antag | CHRM4 agonist | M5 ag | CHRM4 PAM | M5 PAM | M4 antag
CCOc1ccc(/C=N/OCC(=O)Nc2ccc3c(c2)OCO3)cc1 | 3 | 5 | 1 | 0 | 0 | -8
Cc1ccc(CNC(=O)[C@H]2O[C@@H](n3ccc(N)nc3=O)[C@H](O)[C@@H]2O)o1 | -14 | 2 | 1 | 20* | 10 | -17
NC(=O)c1ccsc1NC(=O)COC(=O)c1ccc(Cl)cc1 | 15 | 26 | 7 | -11 | -28 | 11
Cc1ccccc1-c1csc(C(O)c2cccnc2)n1 (stereo not given) | 8 | 2 | 4 | 0 | -1 | -9
Cc1ccc(S(=O)(=O)N2CC3(O)CN(C(=O)OC(C)C)N(C(=O)OC(C)C)CC3(OC(=O)NC3CCCC3)C2)cc1 (stereo not given) | -4 | 10 | 2 | -7 | -4 | 3
O=C(NCC1CCCCC1)c1ccc2nc([C@@H]3O[C@H](CO)[C@@H](O)[C@H]3O)[nH]c2c1 | -4 | 1 | 0 | 2 | 0 | -7
CCOC(=O)c1ccc(NC(=O)c2nc[nH]c2C(=O)NCCCNC(=O)c2[nH]cnc2C(=O)Nc2ccc(C(=O)OCC)cc2)cc1 | 2 | 1 | 3 | 4 | 8 | -6
CC(C)(C#CCN1CCCCC1)OCCOC(c1ccccc1)c1ccccc1 | 30* | -4 | -8 | -42 | -19 | 97*
CCOC(=O)c1c(NC(=O)CSc2nnc(-c3ccco3)o2)sc(C(C)=O)c1C | -6 | 2 | 1 | 0 | 0 | -1
Nc1nnnn1N=C1CCCCC1 | 7 | 1 | -1 | -1 | 29* | -9
CC(C)Cc1nn2c(N)c(/C=C3\C=Nc4ccccc43)c(=O)nc2s1 | 32* | 14 | 3 | -8 | -19 | 1
COc1ccc(-c2ccc3c(c2)O[C@H](CN(C)C(=O)Nc2ccccc2F)[C@@H](C)CN([C@H](C)CO)S3(=O)=O)cc1 | 16 | 2 | -1 | -6 | -6 | 3
O=[N+]([O-])c1ccc(-c2cccnc2)cc1 | 4 | 1 | 2 | 1 | 18* | 3
Cc1sc2nc(C3CC3)nc(N3CCN(C(=O)c4ccccc4F)CC3)c2c1C | 9 | 3 | -5 | -4 | 3 | 5
Cn1cc(Cl)c(C(=O)Nc2nc3ccc([N+](=O)[O-])cc3s2)n1 | 14 | 0 | 0 | 9 | 22* | -4
